The values that follow come from ChEMBL document CHEMBL4382192, “Discovery of a potent dual ALK and EGFR T790M inhibitor” (Eur J Med Chem, 2017).

Experiment [1] deals with Serine/threonine-protein kinase Nek4 (Homo sapiens) (UniProt P51957). In words: Binding affinity to wild-type human full length NEK4 (M1 to F841 residues) expressed in mammalian expression system assessed as residual binding level at 1 uM by Kinomescan method relative to control. In short, it runs like this: (§1)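 Single-point kinome-wide KINOMEscan binding panel, test compound at 1 μM, run by the provider's standard protocol.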

Experiment [2] has as its target Ribosomal protein S6 kinase alpha-4 (Homo sapiens) (UniProt O75676). The experiment in a line: Binding affinity to wild-type human partial length N-terminal RPS6KA4 kinase domain 1 expressed in bacterial expression system assessed as residual binding level at 1 uM by Kinomescan method relative to control.
The target of experiment [3] is Serine/threonine-protein kinase ULK3 (Homo sapiens) (UniProt Q6PHR2). In words: Binding affinity to wild-type human partial length ULK3 (M1 to Q290 residues) expressed in mammalian expression system assessed as residual binding level at 1 uM by Kinomescan method relative to control.
Chain of Serine/threonine-protein kinase ULK3 (Homo sapiens) (Q6PHR2 whole entry, the tested form may be a part): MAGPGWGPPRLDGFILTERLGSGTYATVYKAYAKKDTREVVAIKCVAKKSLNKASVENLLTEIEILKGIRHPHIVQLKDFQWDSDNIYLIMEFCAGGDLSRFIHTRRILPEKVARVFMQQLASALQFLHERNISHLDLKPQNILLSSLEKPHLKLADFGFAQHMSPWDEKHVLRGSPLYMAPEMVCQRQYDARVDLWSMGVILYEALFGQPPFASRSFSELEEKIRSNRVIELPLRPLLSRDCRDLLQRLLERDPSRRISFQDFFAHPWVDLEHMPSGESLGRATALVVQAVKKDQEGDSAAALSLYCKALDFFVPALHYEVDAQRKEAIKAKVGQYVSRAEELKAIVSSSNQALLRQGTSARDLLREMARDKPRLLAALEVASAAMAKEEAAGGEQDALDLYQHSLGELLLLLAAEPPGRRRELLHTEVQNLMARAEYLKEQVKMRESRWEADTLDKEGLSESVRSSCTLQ
For experiment [4], the target named is Ephrin type-A receptor 7 (Homo sapiens) (UniProt Q15375). The experiment in a line: Binding affinity to wild-type human partial length EPHA7 (Y608 to S912 residues) expressed in bacterial expression system assessed as residual binding level at 1 uM by Kinomescan method relative to control.
Chain of Ephrin type-A receptor 7 (Homo sapiens) (Q15375 28-998 limits assumed): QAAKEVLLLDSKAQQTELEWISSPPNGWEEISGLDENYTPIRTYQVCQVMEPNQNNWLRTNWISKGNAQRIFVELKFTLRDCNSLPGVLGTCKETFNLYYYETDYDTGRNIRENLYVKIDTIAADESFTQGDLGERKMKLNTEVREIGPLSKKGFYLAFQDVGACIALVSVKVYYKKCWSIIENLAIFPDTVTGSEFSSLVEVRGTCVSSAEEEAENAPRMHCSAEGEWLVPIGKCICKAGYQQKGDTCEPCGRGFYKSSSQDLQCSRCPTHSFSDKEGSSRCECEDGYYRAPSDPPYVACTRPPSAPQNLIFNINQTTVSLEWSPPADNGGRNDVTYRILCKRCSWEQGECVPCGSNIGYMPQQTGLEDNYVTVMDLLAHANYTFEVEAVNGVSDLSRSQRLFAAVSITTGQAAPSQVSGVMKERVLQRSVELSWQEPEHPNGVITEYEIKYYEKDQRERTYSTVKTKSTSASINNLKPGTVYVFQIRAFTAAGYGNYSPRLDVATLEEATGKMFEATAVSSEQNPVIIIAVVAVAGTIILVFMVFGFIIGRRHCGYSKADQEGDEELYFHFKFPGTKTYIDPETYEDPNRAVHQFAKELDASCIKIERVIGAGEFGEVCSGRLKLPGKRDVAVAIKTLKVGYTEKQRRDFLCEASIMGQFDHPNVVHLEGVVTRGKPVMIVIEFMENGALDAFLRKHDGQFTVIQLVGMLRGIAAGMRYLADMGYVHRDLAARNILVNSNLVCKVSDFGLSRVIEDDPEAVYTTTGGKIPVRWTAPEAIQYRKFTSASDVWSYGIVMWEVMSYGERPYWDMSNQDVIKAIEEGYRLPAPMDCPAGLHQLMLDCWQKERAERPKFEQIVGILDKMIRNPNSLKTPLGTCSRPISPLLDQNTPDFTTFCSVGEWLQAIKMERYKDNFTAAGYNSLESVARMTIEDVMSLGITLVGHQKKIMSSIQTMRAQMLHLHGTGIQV
The test system of experiment [5] is Proto-oncogene tyrosine-protein kinase receptor Ret (Homo sapiens), P07949 [V804M]. In words: Binding affinity to human partial length RET V804M mutant (E713 to D1014 residues) expressed in bacterial expression system assessed as residual binding level at 1 uM by Kinomescan method relative to control. The method in brief: (§2)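 Kinome-wide selectivity panel run by the KINOMEscan method, with the test compound at a single concentration of 1 μM. Wild-type and mutant kinases were profiled in the same screen.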

The test system of experiment [6] is Receptor-type tyrosine-protein kinase FLT3 (Homo sapiens), P36888 [D835V]. The experiment in a line: Binding affinity to human partial length FLT3 D835V mutant (V592 to Y969 residues) expressed in bacterial expression system assessed as residual binding level at 1 uM by Kinomescan method relative to control. The method in brief:
as §2

Experiment [7] has as its target Serine/threonine-protein kinase WNK3 (Homo sapiens) (UniProt Q9BYP7). In words: Binding affinity to wild-type human partial length WNK3 (M1 to D434 residues) expressed in mammalian expression system assessed as residual binding level at 1 uM by Kinomescan method relative to control.
Experiment [8] concerns the target Serine/threonine-protein kinase B-raf (Homo sapiens) (UniProt P15056). The experiment in a line: Binding affinity to wild-type human partial length BRAF (S429 to E741 residues) expressed in mammalian expression system assessed as residual binding level at 1 uM by Kinomescan method relative to control.
For experiment [9], the target named is Protein kinase C theta type (Homo sapiens) (UniProt Q04759). The experiment in a line: Binding affinity to wild-type human partial length PRKCQ (L350 to S706 residues) expressed in bacterial expression system assessed as residual binding level at 1 uM by Kinomescan method relative to control.
Experiment [10] deals with CDK4/Cyclin D3 (Homo sapiens) (UniProt P11802+P30281). The experiment in a line: Binding affinity to wild-type human full length CDK4/cyclinD3 (M1 to E303 residues) expressed in mammalian expression system assessed as residual binding level at 1 uM by Kinomescan method relative to control.
The target in experiment [11] is Calcium/calmodulin-dependent protein kinase type II subunit delta (Homo sapiens) (UniProt Q13557). In words: Binding affinity to wild-type human partial length CAMK2D (M1 to E329 residues) expressed in bacterial expression system assessed as residual binding level at 1 uM by Kinomescan method relative to control.
For experiment [12], the target named is Peripheral plasma membrane protein CASK (Homo sapiens) (UniProt O14936). In words: Binding affinity to wild-type human partial length CASK (M1 to H315 residues) expressed in mammalian expression system assessed as residual binding level at 1 uM by Kinomescan method relative to control.
Experiment [13] has as its target Serine/threonine-protein kinase 32C (Homo sapiens) (UniProt Q86UX6). In words: Binding affinity to wild-type human partial length YANK3 (M68 to G486 residues) expressed in bacterial expression system assessed as residual binding level at 1 uM by Kinomescan method relative to control.
For experiment [14], the target named is Serine/threonine-protein kinase 32A (Homo sapiens) (UniProt Q8WU08). In words: Binding affinity to wild-type human full length YANK1 (M1 to L396 residues) expressed in mammalian expression system assessed as residual binding level at 1 uM by Kinomescan method relative to control.
Experiment [15] concerns the target Serine/threonine-protein kinase BRSK2 (Homo sapiens) (UniProt Q8IWQ3). In words: Binding affinity to wild-type human full length BRSK2 (M1 to L674 residues) expressed in bacterial expression system assessed as residual binding level at 1 uM by Kinomescan method relative to control.
The target of experiment [16] is Fibroblast growth factor receptor 2 (Homo sapiens) (UniProt P21802). The experiment in a line: Binding affinity to wild-type human partial length FGFR2 (D457 to E769 residues) expressed in bacterial expression system assessed as residual binding level at 1 uM by Kinomescan method relative to control.
Experiment [17] has as its target SRSF protein kinase 3 (Homo sapiens) (UniProt Q9UPE1). In words: Binding affinity to wild-type human partial length SRPK3 (P41 to P567 residues) expressed in bacterial expression system assessed as residual binding level at 1 uM by Kinomescan method relative to control.
The target of experiment [18] is Serine/threonine-protein kinase 3 (Homo sapiens) (UniProt Q13188). The experiment in a line: Binding affinity to wild-type human partial length MST2 (D17 to E318 residues) expressed in bacterial expression system assessed as residual binding level at 1 uM by Kinomescan method relative to control.
Chain of Serine/threonine-protein kinase 3 (Homo sapiens) (Q13188 whole entry, the tested form may be a part): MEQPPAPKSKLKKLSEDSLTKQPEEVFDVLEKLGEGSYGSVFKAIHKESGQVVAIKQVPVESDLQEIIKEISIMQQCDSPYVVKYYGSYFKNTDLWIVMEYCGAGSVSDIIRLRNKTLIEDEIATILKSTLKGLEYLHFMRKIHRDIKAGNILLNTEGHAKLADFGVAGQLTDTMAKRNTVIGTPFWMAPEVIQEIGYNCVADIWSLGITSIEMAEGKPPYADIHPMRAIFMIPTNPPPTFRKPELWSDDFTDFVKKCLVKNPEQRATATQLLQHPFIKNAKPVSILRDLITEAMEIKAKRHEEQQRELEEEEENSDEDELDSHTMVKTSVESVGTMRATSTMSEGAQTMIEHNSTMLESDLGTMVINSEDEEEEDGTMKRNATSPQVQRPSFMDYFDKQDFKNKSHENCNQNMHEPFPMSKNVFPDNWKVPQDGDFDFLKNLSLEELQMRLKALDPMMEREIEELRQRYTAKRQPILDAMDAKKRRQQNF
Experiment [19] has as its target Receptor-interacting serine/threonine-protein kinase 4 (Homo sapiens) (UniProt P57078). In words: Binding affinity to wild-type human partial length RIPK4 (M1 to V303 residues) expressed in mammalian expression system assessed as residual binding level at 1 uM by Kinomescan method relative to control.
In experiment [20] the test system is Mast/stem cell growth factor receptor Kit (Homo sapiens), P10721 [L576P]. The experiment in a line: Binding affinity to human partial length KIT L576P mutant (Y545 to D952 residues) expressed in bacterial expression system assessed as residual binding level at 1 uM by Kinomescan method relative to control. The method in brief:
as §2

Experiment [21] concerns the target Serine/threonine-protein kinase 26 (Homo sapiens) (UniProt Q9P289). The experiment in a line: Binding affinity to wild-type human full length MST4 (M1 to P416 residues) expressed in mammalian expression system assessed as residual binding level at 1 uM by Kinomescan method relative to control. In short, it runs like this:
as §1

Experiment [22] has as its target Serine/threonine-protein kinase D2 (Homo sapiens) (UniProt Q9BZL6). The experiment in a line: Binding affinity to wild-type human partial length PRKD2 (A519 to E838 residues) expressed in bacterial expression system assessed as residual binding level at 1 uM by Kinomescan method relative to control.
Experiment [23] deals with Dual specificity mitogen-activated protein kinase kinase 1 (Homo sapiens) (UniProt Q02750). In words: Binding affinity to wild-type human full length MEK1 (M1 to V393 residues) expressed in mammalian expression system assessed as residual binding level at 1 uM by Kinomescan method relative to control. The method in brief:
as §1

Experiment [24] concerns Epidermal growth factor receptor (Homo sapiens), P00533 [UNDEFINED MUTATION]. The experiment in a line: Binding affinity to human partial length EGFR S752-I759del mutant expressed in bacterial expression system assessed as residual binding level at 1 uM by Kinomescan method relative to control. In short, it runs like this:
as §2

Chain of Ribosomal protein S6 kinase alpha-4 (Homo sapiens) (O75676 whole entry, looked up, the tested form may be a part): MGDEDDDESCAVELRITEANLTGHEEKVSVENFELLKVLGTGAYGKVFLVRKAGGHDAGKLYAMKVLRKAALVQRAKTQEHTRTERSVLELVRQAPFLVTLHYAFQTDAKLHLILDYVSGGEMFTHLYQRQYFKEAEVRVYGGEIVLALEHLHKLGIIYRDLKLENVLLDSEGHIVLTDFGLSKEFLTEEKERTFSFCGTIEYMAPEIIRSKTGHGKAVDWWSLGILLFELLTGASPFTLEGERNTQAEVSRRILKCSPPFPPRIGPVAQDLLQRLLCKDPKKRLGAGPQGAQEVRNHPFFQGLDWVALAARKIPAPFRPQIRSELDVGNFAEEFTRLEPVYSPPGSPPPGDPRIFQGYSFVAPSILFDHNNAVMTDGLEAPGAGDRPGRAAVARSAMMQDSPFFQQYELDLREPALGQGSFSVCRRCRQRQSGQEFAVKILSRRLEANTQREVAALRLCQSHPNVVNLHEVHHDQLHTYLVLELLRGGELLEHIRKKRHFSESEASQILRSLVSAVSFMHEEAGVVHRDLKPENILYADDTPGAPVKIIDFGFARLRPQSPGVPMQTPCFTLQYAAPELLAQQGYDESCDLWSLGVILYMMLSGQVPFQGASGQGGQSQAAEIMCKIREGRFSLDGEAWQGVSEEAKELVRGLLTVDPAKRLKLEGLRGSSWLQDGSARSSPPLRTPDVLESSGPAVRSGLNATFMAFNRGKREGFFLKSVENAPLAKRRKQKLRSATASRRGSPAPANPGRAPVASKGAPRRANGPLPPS
Chain of Serine/threonine-protein kinase D2 (Homo sapiens) (Q9BZL6 whole entry, the tested form may be a part): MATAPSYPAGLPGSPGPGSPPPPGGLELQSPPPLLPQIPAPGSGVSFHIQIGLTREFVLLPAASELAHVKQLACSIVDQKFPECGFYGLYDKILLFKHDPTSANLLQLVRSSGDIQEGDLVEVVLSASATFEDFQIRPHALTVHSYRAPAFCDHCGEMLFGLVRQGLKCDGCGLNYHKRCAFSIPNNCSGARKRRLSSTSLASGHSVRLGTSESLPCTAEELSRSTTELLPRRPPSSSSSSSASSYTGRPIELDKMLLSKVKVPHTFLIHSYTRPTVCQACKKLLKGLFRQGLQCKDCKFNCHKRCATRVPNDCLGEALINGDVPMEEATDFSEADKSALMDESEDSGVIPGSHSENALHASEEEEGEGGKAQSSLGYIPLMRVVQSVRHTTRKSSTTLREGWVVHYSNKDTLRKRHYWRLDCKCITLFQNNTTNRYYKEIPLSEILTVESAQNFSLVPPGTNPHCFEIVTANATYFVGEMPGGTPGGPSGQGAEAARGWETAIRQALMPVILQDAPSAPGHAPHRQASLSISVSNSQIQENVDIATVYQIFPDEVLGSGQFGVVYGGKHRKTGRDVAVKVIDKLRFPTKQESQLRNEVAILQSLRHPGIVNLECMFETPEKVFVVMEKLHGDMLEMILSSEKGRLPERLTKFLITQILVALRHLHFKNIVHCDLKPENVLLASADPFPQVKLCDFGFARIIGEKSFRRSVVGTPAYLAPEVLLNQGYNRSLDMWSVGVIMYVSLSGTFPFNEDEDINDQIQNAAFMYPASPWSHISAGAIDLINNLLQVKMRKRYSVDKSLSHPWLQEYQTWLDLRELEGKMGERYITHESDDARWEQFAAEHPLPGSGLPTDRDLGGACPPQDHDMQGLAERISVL
Chain of Receptor-interacting serine/threonine-protein kinase 4 (Homo sapiens) (P57078 whole entry, the tested form may be a part): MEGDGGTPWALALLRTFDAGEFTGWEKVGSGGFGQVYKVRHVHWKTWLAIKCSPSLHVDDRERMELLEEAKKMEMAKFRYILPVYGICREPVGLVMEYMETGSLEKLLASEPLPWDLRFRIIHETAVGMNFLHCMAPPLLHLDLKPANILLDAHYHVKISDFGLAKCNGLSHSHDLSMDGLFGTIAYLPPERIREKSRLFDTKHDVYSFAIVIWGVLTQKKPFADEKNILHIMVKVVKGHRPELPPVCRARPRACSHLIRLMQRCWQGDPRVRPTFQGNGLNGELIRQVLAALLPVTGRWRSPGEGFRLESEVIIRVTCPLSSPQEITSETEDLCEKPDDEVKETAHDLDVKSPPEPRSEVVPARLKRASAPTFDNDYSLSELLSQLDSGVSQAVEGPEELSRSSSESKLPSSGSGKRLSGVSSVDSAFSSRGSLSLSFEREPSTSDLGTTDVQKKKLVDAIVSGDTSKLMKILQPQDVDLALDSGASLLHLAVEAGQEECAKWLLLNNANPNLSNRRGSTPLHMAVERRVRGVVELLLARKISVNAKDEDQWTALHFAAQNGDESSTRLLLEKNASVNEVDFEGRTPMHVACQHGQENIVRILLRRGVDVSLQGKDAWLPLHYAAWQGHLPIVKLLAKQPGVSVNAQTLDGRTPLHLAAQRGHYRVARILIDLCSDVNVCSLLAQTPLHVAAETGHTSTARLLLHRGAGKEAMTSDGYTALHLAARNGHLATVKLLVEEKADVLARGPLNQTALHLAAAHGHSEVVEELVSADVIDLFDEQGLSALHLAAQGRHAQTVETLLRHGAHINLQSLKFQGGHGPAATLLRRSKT
Chain of SRSF protein kinase 3 (Homo sapiens) (Q9UPE1 whole entry, the tested form may be a part): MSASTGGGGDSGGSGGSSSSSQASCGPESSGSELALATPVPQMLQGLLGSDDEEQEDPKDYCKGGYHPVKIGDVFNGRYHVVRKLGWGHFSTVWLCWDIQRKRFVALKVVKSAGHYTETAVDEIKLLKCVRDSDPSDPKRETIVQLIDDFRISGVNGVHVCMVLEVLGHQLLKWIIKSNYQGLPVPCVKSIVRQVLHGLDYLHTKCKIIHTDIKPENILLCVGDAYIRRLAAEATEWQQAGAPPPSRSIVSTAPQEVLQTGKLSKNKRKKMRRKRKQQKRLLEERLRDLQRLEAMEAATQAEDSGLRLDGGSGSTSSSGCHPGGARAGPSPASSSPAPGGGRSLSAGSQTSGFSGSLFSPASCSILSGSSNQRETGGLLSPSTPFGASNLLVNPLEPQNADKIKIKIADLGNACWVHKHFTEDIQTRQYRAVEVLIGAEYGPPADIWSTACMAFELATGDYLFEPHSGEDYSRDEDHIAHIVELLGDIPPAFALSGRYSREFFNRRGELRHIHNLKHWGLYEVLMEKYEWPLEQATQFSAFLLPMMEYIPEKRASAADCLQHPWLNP

As to `C=CC(=O)Nc1cc(Nc2ncc(Cl)c(Nc3ccccc3S(=O)(=O)C(C)C)n2)c(OC)cc1N(C)CCN(C)C`, the Activity in experiment [1] worked out at 100%; in experiment [2] it was 99%; in experiment [3] it was 7.7%; in [4], 68%; in [5] it was 15%; in experiment [6], 2.4%. For the same compound, the Activity in experiment [7] is 100%; in experiment [8], 95%; in [9], 48%; in [10], 55%; in experiment [11], 41%; in experiment [12], 95%. In addition, the Activity was 13% in experiment [13]; 2.3% in experiment [14]; 49% in [15]; 15% in experiment [16]; 77% in [17]; 56% in experiment [18]. For the same compound, the Activity in experiment [19] worked out at 72%; in experiment [20], 9.1%; in [21], 29%; in [22] it was 3.1%; in [23], 72%; in experiment [24], 2.4%.
